MsrA inhibitor: bovine MsrA enzyme inhibitors, primary screen, biochemical, absorbance, HTS. Methionine sulfoxide reductase A (Bos taurus). purified bovine MsrA, absorbance read-out. inhibition, % at 15.5 µM. 360,000 tested, 0.75% active; in the data active = inhibition above about 4.5%
MT1-MMP act inh: blockers of MT1-MMP proenzyme processing, primary screen, HT1080 RFP-PRO-GFP cells, GFP/RFP fluorescence | GFP/RFP ratio fluorescence, overnight; percent of plate control window, DMSO zero | GFP/RFP ratio change, % at 20 µM | Matrix metalloproteinase-14 (Homo sapiens), P50281 | AID 651647, 2012 | 360,000 tested, 0.061% active;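 active = GFP/RFP ratio change of at least 30% with cell ATP level not reduced by more than half and red fluorescence within 50% of control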
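Test system: HT1080 RFP-PRO-GFP cells; Benchmarks: DMSO and RFP-L50D-GFP cell wells; Timing: cells overnight before dosing, compound overnight, 37 °C, 5% CO2; Compound: one 20 µM compound dose with 1% DMSO; Read-out: GFP/RFP fluorescence ratio.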
DAGLB inhibitor: DAGLB lipase inhibitors, primary screen, biochemical, fluorescence, HTS; Diacylglycerol lipase-beta (Homo sapiens), Q8NCG7; HEK293T DAGLB membrane lysate, EnzChek fluorogenic substrate; inhibition, % at 5.17 µM; 340,000 tested, 0.059% active; in the data active = inhibition above about 34%
Target sequence (Q8NCG7 whole entry, looked up): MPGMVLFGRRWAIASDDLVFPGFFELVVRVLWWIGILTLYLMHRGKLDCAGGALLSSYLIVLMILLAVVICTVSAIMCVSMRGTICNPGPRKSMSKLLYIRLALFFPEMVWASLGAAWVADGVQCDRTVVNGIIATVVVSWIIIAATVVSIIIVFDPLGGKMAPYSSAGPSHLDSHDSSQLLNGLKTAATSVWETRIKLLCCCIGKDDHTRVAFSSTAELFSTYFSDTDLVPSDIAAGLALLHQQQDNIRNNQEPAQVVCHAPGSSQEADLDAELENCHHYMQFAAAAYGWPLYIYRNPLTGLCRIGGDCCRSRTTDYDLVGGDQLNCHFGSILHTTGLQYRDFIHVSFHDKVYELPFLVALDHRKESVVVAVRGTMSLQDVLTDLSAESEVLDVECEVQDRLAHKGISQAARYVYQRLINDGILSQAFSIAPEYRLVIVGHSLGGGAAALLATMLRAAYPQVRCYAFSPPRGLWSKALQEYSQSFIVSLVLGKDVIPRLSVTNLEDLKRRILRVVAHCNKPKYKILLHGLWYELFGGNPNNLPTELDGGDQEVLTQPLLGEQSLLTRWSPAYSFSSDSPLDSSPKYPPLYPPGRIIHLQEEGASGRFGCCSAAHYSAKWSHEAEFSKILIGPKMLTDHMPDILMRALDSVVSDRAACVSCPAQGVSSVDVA
SKN-1 block: suppressors of acrylamide-induced Pgst-4::GFP reporter in worms, primary screen, SKN-1 inhibitor project, whole organism, uHTS, GFP/RFP fluorescence ratio, strain VP596. inhibition, % at 21.8 µM. 360,000 tested, 0.49% active. AID 624304, 2012. C. elegans VP596 Pgst-4::GFP/RFP ratio, 24 h;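 active = interference check ratio from 0.5 to 1.5 plus GFP to RFP signal ratio inhibition reaching or exceeding a fixed threshold, cut at about 30% in these data, passing the limit was not always enough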
MsrA act: bovine MsrA enzyme activators, primary screen, biochemical, absorbance, HTS; activation, % at 10.6 µM; 360,000 tested, 0.3% active; AID 602163, 2012; purified bovine MsrA, absorbance read-out; Methionine sulfoxide reductase A (Bos taurus); in the data active = activation above about 7.5%
beta cell repl: inducers of MIN6 beta-cell proliferation, primary screen, ATP luminescence, uHTS; MIN6 cells proliferation, ATPlite luminescence, 48 h; cells starved in 0.2% serum; 100% = growth in 10% serum; 330,000 tested, 0.29% active; proliferation, % at 10 µM;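 active = compounds whose signal lies at least 3.5 SD above the mean of all wells on their plate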
Each line names hits and unclear results; the compound was inactive in the other large screens. A selection: hits, their analogues and other compounds. The true share with any hit is near 1.8%.

CSc1cc(-c2ccco2)oc1C(=O)c1ccco1	SKN-1 block 35.7
CCc1c(C)c2cc(Cl)c(O)c(CN(C)C)c2oc1=O	none
Cc1ccccc1-c1nc(-c2ccc(Br)o2)no1	SKN-1 block 46.1
Clc1ccc(-c2nc3cc(CN4CCCCC4)ccc3o2)cc1	SKN-1 block 76.6 (no result: beta cell repl)
COc1ccccc1CCC(=O)Nc1nccs1	none
Cn1c2ccccc2c2cc(C(=O)OCC(=O)N3CC(=O)Nc4ccccc43)sc21	SKN-1 block 46.4
Oc1ccccc1C1=NCCNC(C(F)(F)F)=C1	none
C[C@@H]1CN([C@@H](C)CO)C(=O)CCCn2nncc2CO[C@H]1CN(C)C(=O)Nc1ccc(N2CCN(C)CC2)cc1	none (no result: MT1-MMP act inh, DAGLB inhibitor, SKN-1 block, MsrA act, beta cell repl)
Cc1cc(O)cc(=O)n1-c1cc(F)c(F)c(F)c1	none (no result: MT1-MMP act inh, DAGLB inhibitor, SKN-1 block, MsrA act, beta cell repl)
O=C(NCc1ccccc1)[C@@H]1CCCN1C(=O)[C@H]1CCCN1C(=O)c1c(F)cccc1F	none (no result: MT1-MMP act inh, DAGLB inhibitor, SKN-1 block, MsrA act, beta cell repl)
Cc1c(C)n(Cc2ccccc2)c2ccc(C(=O)NCCN3CCOCC3)cc12	none
COCCN(CCOC)C(=O)[C@H](CCc1ccccc1)NC(=O)[C@H]1O[C@@H](n2cnc3c(N)ncnc32)[C@H](O)[C@@H]1O	none (no result: MT1-MMP act inh, DAGLB inhibitor, SKN-1 block, MsrA act, beta cell repl)
CC(C)C(=O)Nc1ccc(-c2nc3ncccc3o2)cc1	MsrA inhibitor 4.6
CCOC(=O)N1CCN(c2ccc(C(C)=O)cc2F)CC1C (stereo not drawn)	MsrA inhibitor 4.6
Cc1cc(C)c2nc(C(F)(F)F)nc(N3CCN(C(=O)c4ccco4)CC3)c2c1	SKN-1 block 36.3
O=C(O)CCC(=O)N1CCN(c2ccc(C(=O)c3ccc(F)cc3)cc2)CC1	MsrA inhibitor 4.7
CC(=O)NCCn1c(C)cc2ccccc21	SKN-1 block 49.0
COc1ccc(NC(=O)CSc2nc(C)c3c(c2C#N)CCCC3)cc1	none
O=C(CSc1nnnn1C1CCCCC1)Nc1cccc(NC(=O)c2ccco2)c1	SKN-1 block 36.8
NC1=C(c2ccc([N+](=O)[O-])cc2)C(=O)CO1	none
O=c1cc(-c2ccccc2)oc2ccc3ccccc3c12	SKN-1 block 36.4 (no result: beta cell repl)
COc1cccc(NC(=O)NNC(=O)c2ccc3c(c2)NC(=O)C(C)(C)O3)c1	SKN-1 block 39.6
Clc1ccc(OCc2nc(-c3ccncc3)no2)c(Br)c1	SKN-1 block 50.6
CCn1c2ccccc2c2cc(/C=N/NC(=O)c3ccccc3C)ccc21	none
Oc1cc2c(c(Cl)c1O)CCNCC2c1ccccc1 (stereo not drawn)	SKN-1 block 42.4
CC(C)(C)CN1CCN(Cc2c[nH]c3ccccc23)CC1CCO (stereo not drawn)	none
CN(C)c1cccc(O)c1	SKN-1 block 47.2
Cc1nn(CC(=O)NCCN2CCCCC2C)c(=O)c2cc(-c3ccccc3)nn12 (stereo not drawn)	none
O=C(Nc1cccnc1Cl)c1ccc(Cl)cc1	none
COc1ccc(Nc2nnc(SCC(=O)/C=C3/N(C)c4ccccc4C3(C)C)s2)cc1	SKN-1 block 37
CCCc1cc(C(=O)Nc2nccs2)cs1	SKN-1 block 33.2
COc1ccc(C(=O)N/C(=C\c2cccs2)c2nc3ccccc3[nH]2)cc1OC	MsrA inhibitor 6.0
CCOC(=O)N(C)c1c(CC)nc2c(OCCC3CCCCC3)cccn12	none (no result: DAGLB inhibitor, beta cell repl)
Cc1ccccc1-c1ccc2c(c1)[C@@H]1C[C@H](N(C)C(=O)Nc3ccccc3)[C@H]([C@H](C)O)CN1CC2	none (no result: MT1-MMP act inh, DAGLB inhibitor, SKN-1 block, MsrA act, beta cell repl)
Cc1cccc(Cl)c1NC(=O)NCCCN1CCOCC1	none (no result: MT1-MMP act inh, DAGLB inhibitor, SKN-1 block, MsrA act, beta cell repl)
CCCc1cc(=O)[nH]c(SCC(=O)Nc2ccc(C)c(S(=O)(=O)N3CCCCC3)c2)n1	none
O=C(/C=C/c1cccs1)N1CCc2ccccc21	SKN-1 block 35.0
CC(=O)C1=C(C)OC(N)=C(C#N)C1c1ccco1 (stereo not drawn)	SKN-1 block 37
CC(C)Sc1nc(N)nc(-c2cccs2)c1C#N	SKN-1 block 39.6
Cc1c(NC(=S)N/N=C/c2ccc(O)cc2)c(=O)n(-c2ccccc2)n1C	MsrA inhibitor 4.8
Cc1cc(C(=O)CSc2nnc(-c3cccs3)n2Cc2ccccc2)c(C)n1C	SKN-1 block 35.8
COC(=O)c1cc2c(c3c4cc(F)ccc4n(S(=O)(=O)c4ccc(C)cc4)c13)C(=O)N(Cc1ccc(C(F)(F)F)cc1)C2	none (no result: MT1-MMP act inh, DAGLB inhibitor, SKN-1 block, MsrA act, beta cell repl)
CCN(CC)c1ccc(N=Cc2ccccc2[N+](=O)[O-])cc1	MT1-MMP act inh 52
NC(=NC(=O)c1ccc(OCC(F)(F)F)nc1)c1ccccc1	SKN-1 block 38.0
COc1cc2nc(Cl)nc(N3CCOCC3)c2cc1OC	none
CCNC(=O)C1(C)CCCN1C(=O)c1ccc(C#N)cc1 (stereo not drawn)	SKN-1 block 63.3 (no result: DAGLB inhibitor, beta cell repl)
OC(CC1CC12c1ccccc1-c1ncccc12)(c1ccccc1)c1ccccc1 (stereo not drawn)	none
COc1ccccc1CCn1cnc(-c2cccc(Cl)c2)c1CC(C)C	none (no result: MT1-MMP act inh, DAGLB inhibitor, SKN-1 block, MsrA act, beta cell repl)
CC(=O)Nc1cccc(NC(=O)c2ccccc2OCc2c(C)noc2C)c1	none
Cn1c(Cc2nc(-c3cnccn3)no2)nnc1SCC(=O)Nc1ccccc1	none
Clc1ccc(-c2cn3ccccc3n2)cc1	none
O=C(Nc1ccc(C(=O)O)cc1)/C(=C\c1ccco1)NC(=O)c1ccccc1	none
O=C(/C=C(\Nc1cccc(Cl)c1)c1ccccc1)c1ccccc1	none (no result: MT1-MMP act inh, DAGLB inhibitor, SKN-1 block, MsrA act, beta cell repl)
COc1ccc(/C=C/C(=O)NC(=S)NNC(=O)c2cccs2)cc1OC	none
Cc1cc(/C=C(\C#N)C(=O)Nc2ccc(F)cc2)c(C)n1-c1ccc(N2CCOCC2)c([N+](=O)[O-])c1	SKN-1 block 38.5
CSc1nc(N)nc(-c2cccs2)c1C#N	none
Cc1cc2ccccc2n1CCNC(=O)C(C)(C)C	none
O=C(NCCCN1CCOCC1)c1ccc(S(=O)(=O)N2CCOCC2)cc1	none
CSc1nc(-c2ccco2)nn1C(=O)c1ccc(C)cc1	SKN-1 block 36.1
O=C(Nc1cccnc1)c1c(O)c2cccc3c2n(c1=O)CC3	SKN-1 block 38.1
CCOC(=O)C(C)C1(O)c2ccccc2-c2ncccc21 (stereo not drawn)	SKN-1 block 37.2
CC1CCN(C(=O)CSc2ccc(-c3ccccc3)nn2)CC1	none
